Activity calls are given as the source filed them. No rule for the calls is given here.

In the assay the target is T1, P2X purinoceptor 7 (Homo sapiens) (UniProt Q99572).
T1 sequence (whole entry): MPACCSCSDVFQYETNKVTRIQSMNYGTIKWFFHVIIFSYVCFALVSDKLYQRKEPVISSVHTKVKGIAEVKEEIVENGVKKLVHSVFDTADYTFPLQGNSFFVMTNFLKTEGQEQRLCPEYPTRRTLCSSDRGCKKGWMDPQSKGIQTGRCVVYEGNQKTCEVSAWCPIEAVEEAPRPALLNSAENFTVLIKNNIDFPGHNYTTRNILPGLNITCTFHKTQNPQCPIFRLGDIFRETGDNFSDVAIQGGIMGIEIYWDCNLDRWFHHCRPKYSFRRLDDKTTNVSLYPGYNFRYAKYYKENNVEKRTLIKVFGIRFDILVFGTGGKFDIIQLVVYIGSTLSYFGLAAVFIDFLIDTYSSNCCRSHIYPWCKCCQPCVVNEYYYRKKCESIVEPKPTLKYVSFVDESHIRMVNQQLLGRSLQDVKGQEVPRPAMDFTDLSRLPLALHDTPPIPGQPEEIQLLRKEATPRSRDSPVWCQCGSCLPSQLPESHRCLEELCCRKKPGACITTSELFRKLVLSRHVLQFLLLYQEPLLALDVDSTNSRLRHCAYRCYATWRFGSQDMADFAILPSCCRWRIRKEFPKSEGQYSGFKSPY
As to the kind of experiment: Inhibition of human P2X7 expressed in human HEK293 cells assessed as reduction in BzATP-stimulated TO-PRO-3 incorporation at 10 uM preincubated with compound and TO-PRO-3 for 15 mins prior to BzATP addition and measured after 1 hr by Fluo-3AM dye based flow cytometry relative to control. In kind it is cell-based. In a few lines:
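HEK-293 cells overexpressing human P2RX7 loaded with Fluo-3 AM, then incubated with TO-PRO-3 (large pore uptake) and propidium iodide (viability) plus compound (10⁻⁵ M single point) for 15 min before BzATP 100 µM. After 1 h, flow cytometry; percentage of Fluo-3/TO-PRO-3 double-positive cells calculated. Mean of n ≥ 2 with positive control.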

With `COC(=O)[C@@H]1CCC(=O)N1Cc1ccc(Cl)cc1Cl`, the inhibition entry is “inactive”.

`COC(=O)[C@@H]1CCC(=O)N1C(c1ccccc1)c1ccccc1`: the inhibition entry is “inactive”.

Take `C[C@@H](NC(=O)[C@@H]1CCC(=O)N1)c1ccccc1`: the inhibition entry was “inactive”.

As for `O=C1CC[C@@H](C(=O)NCc2ccncc2)N1`, the inhibition entry is “inactive”.

For the compound `NC(=O)[C@@H]1CCC(=O)N1`, the inhibition entry was “inactive”.

For `O=C1CC[C@@H](C(=O)Nc2ccc(Cl)cc2Cl)N1`, the inhibition result is “inactive”.

For `COC(=O)[C@@H]1CCC(=O)N1c1ccccc1`, the inhibition entry was “inactive”.

`COC(=O)[C@@H]1CCC(=O)N1[Si](C)(C)C`: the inhibition result is “inactive”.

Take `O=C1CC[C@@H](C(=O)Nc2ccncc2)N1`: the inhibition result is “inactive”.

Consider `O=C1N[C@H](C(=O)O)CO1`, for which the inhibition entry is “inactive”.

In the case of `COC(=O)[C@@H]1CCC(=O)N1c1ccc(Cl)cc1Cl`, the inhibition entry was “inactive”.

With `COC(=O)[C@@H]1CCC(=O)N1Cc1ccccc1Cl`, the inhibition result was “inactive”.

For `C[C@@H](c1ccccc1)N1C(=O)[C@@H]2C/C(=C\N(C)C)C(=O)N2C1N(C)C` (stereo partly drawn), the inhibition was 0%.

As to `CN(C)C1N(Cc2ccc(Cl)cc2Cl)C(=O)[C@@H]2CC(=O)C(=O)N12` (stereo partly drawn), the inhibition is 0%.

For `CN(C)/C=C1\C[C@H]2C(=O)N(Cc3ccccc3)C(N(C)C)N2C1=O` (stereo partly drawn), the inhibition is 0%.

Consider `COC(=O)[C@@H]1CCC(=O)N1c1cccs1`, for which the inhibition result was “inactive”.

As to `O=C(NCc1ccc(Cl)cc1Cl)[C@@H]1CCC(=O)N1c1ccncc1`, the inhibition stood at 0%.

With `O=C1CC[C@@H](C(=O)NCC2CCCCC2)N1`, the inhibition entry is “inactive”.

Turning to `O=C(Nc1ccc(Cl)cc1Cl)[C@@H]1CCC(=O)N1c1ccccc1`, the inhibition was found to be 0%.

As to `C[C@H](NC(=O)[C@@H]1CCC(=O)N1)c1ccccc1`, the inhibition result is “inactive”.

Regarding `O=C1CC[C@@H](C(=O)NCCc2ccc(Cl)cc2Cl)N1`, the inhibition entry was “inactive”.

Turning to `O=C1CC[C@@H](C(=O)NCc2ccc(Cl)cc2Cl)N1`, the inhibition result was “inactive”.

`O=C(NCCc1ccccc1)[C@@H]1CCC(=O)N1Cc1ccccc1`: the inhibition worked out at 0%.

For the compound `O=C(NCc1ccco1)[C@@H]1CCC(=O)N1Cc1ccc(Cl)cc1Cl`, the inhibition amounted to 0%.

With `CN(C)/C=C1\CC[C@@H](C(=O)NCc2ccc(Cl)cc2Cl)NC1=O`, the inhibition came to 6%.

As for `O=C(NCc1ccc(Cl)cc1Cl)[C@@H]1CCC(=O)N1c1cccc2ncccc12`, the inhibition amounted to 0%.

Regarding `COC(=O)[C@@H]1CCC(=O)N1c1ccccc1Cl`, the inhibition result was “inactive”.

On to `C[C@H](NC(=O)[C@@H]1C/C(=C\N(C)C)C(=O)N1)c1ccccc1`, for which the inhibition was 0%.

On to `O=C(NCc1ccc(Cl)cc1Cl)C1CC(=O)N(c2cccs2)C1` (stereo not drawn), for which the inhibition turned out to be 92%.

As for `COC(=O)C1C/C(=C\N(C)C)C(=O)N1C(=O)OC` (stereo not drawn), the inhibition entry is “inactive”.

Take `COc1ccc(NC(=O)[C@@H]2CCC(=O)N2)cc1`: the inhibition entry was “inactive”.

As to `COC(=O)[C@@H]1CCC(=O)N1c1cccc2ncccc12`, the inhibition result is “inactive”.

Regarding `O=C1CCCC(C(=O)O)N1` (stereo not drawn), the inhibition turned out to be 0%.

For the compound `COc1ccc(CNC(=O)[C@@H]2CCC(=O)N2)cc1`, the inhibition result was “inactive”.

In the case of `COc1ccc(NC(=O)[C@@H]2CCC(=O)N2)cc1F`, the inhibition result was “inactive”.

For `COC(=O)[C@@H]1CCC(=O)N1C`, the inhibition result was “inactive”.

In the case of `COC(=O)[C@@H]1CCC(=O)N1Cc1ccc([N+](=O)[O-])cc1`, the inhibition result was “inactive”.

Take `CCCCCCNC(=O)[C@@H]1CCC(=O)N1`: the inhibition entry is “inactive”.

Take `COC(=O)[C@@H]1CCC(=O)N1Cc1ccc(Br)cc1`: the inhibition result is “inactive”.

In the case of `COc1ccccc1CNC(=O)[C@@H]1CCC(=O)N1`, the inhibition result was “inactive”.

For `COC(=O)[C@@H]1CCC(=O)N1c1ccc(Cl)cc1`, the inhibition entry was “inactive”.

Regarding `Cc1ccc(NC(=O)[C@@H]2CCC(=O)N2)cc1`, the inhibition entry was “inactive”.

In the case of `C[C@H](NC(=O)[C@@H]1CCC(=O)N1c1cccs1)c1ccc(Cl)cc1Cl`, the inhibition was 0%.

As to `O=C1CC[C@@H](C(=O)NCCc2ccccc2)N1`, the inhibition entry was “inactive”.

Regarding `COC(=O)[C@@H]1CCC(=O)N1c1ccc(OC)cc1`, the inhibition entry is “inactive”.

As for `COC(=O)C1CNC(=O)C1` (stereo not drawn), the inhibition result was “inactive”.

Take `O=C(NCc1ccc(Cl)cc1Cl)[C@@H]1CCC(=O)N1Cc1ccccc1Cl`: the inhibition was determined as 85%.

On to `C[C@@H](NC(=O)[C@@H]1C/C(=C\N(C)C)C(=O)N1)c1ccccc1`, for which the inhibition was 0%.

Consider `O=C1CC[C@@H](C(=O)Nc2ccccc2)N1`, for which the inhibition result was “inactive”.

For `O=C(NCc1ccc(Cl)cc1Cl)[C@@H]1CCC(=O)N1c1cccc(C(F)(F)F)c1`, the inhibition amounted to 0%.

Turning to `COc1ccccc1CNC(=O)[C@@H]1C/C(=C\N(C)C)C(=O)N1`, the inhibition was found to be 0%.

For the compound `O=C1CC[C@@H](C(=O)NCc2ccccc2Cl)N1`, the inhibition result is “inactive”.

Regarding `CN(C)C(=O)[C@@H]1CCC(=O)N1c1ccccc1`, the inhibition amounted to 0%.

For the compound `COC(=O)[C@@H]1CCC(=O)N1c1cccc(C(F)(F)F)c1`, the inhibition entry is “inactive”.

Take `O=C1CC[C@@H](C(=O)NCc2cccc(C(F)(F)F)c2Cl)N1`: the inhibition result was “inactive”.

On to `COC(=O)[C@@H]1CCC(=O)N1Cc1ccc(OC)cc1`, for which the inhibition entry was “inactive”.

Consider `O=C1CC[C@@H](C(=O)NCc2cc(C(F)(F)F)ccc2Cl)N1`, for which the inhibition result was “inactive”.

With `COC(=O)[C@@H]1CCC(=O)N1c1cc(Cl)cc(Cl)c1`, the inhibition entry was “inactive”.

As to `O=C(NCc1ccc(Cl)cc1Cl)[C@@H]1CCC(=O)N1c1ccccc1Cl`, the inhibition was 0%.

As for `O=C1CC[C@@H](C(=O)NC2CCCCC2)N1`, the inhibition result was “inactive”.

As for `O=C(NCc1ccccc1Cl)[C@@H]1CCC(=O)N1Cc1ccc(Cl)cc1Cl`, the inhibition worked out at 0%.

For `O=C(NCc1ccc(Cl)cc1Cl)[C@@H]1C/C(=N\O)C(=O)N1c1cccs1`, the inhibition turned out to be 76%.

On to `COC(=O)[C@@H]1CCC(=O)N1c1ccoc1`, for which the inhibition entry is “inactive”.

In the case of `O=C(NCc1ccc(Cl)cc1Cl)[C@@H]1CCC(=O)N1Cc1ccc(Cl)cc1Cl`, the inhibition came to 0%.

For the compound `O=C1CC[C@@H](C(=O)NCc2ccccc2)N1`, the inhibition result was “inactive”.

Turning to `COC(=O)[C@@H]1CCC(=O)N1c1ccc(C#N)cc1`, the inhibition entry was “inactive”.

On to `COC(=O)[C@@H]1CCC(=O)N1Cc1ccc(Cl)cc1`, for which the inhibition entry is “inactive”.

`COC(=O)[C@@H]1CCC(OC)=N1`: the inhibition result was “inactive”.

Take `O=C(NCc1ccc(Cl)cc1Cl)[C@@H]1CCC(=O)N1c1cc(Cl)cc(Cl)c1`: the inhibition came to 0%.

For the compound `COC(=O)[C@@H]1CCC(=O)N1c1ccncc1`, the inhibition result was “inactive”.

For the compound `COC(=O)[C@@H]1CCC(=O)N1Cc1ccc(C)cc1`, the inhibition entry was “inactive”.

For the compound `COc1ccc(CNC(=O)[C@@H]2CCC(=O)N2)c(OC)c1`, the inhibition result is “inactive”.

`COc1cc(N2C(=O)[C@@H]3C/C(=C\N(C)C)C(=O)N3C2N(C)C)cc(OC)c1OC` (stereo partly drawn): the inhibition came out at 0%.

Regarding `O=C1CC[C@@H](C(=O)NC2CC3CCC2C3)N1` (stereo partly drawn), the inhibition result is “inactive”.

For the compound `O=C(NCc1ccc(Cl)cc1Cl)[C@@H]1CCC(=O)N1Cc1ccc([N+](=O)[O-])cc1`, the inhibition stood at 0%.

Consider `O=C(NCCc1ccccc1)[C@@H]1CCC(=O)N1Cc1ccc([N+](=O)[O-])cc1`, for which the inhibition stood at 0%.

As for `COC(=O)[C@@H]1CCC(=O)N1Cc1ccccc1`, the inhibition entry is “inactive”.

Regarding `COc1cc(NC(=O)[C@@H]2CCC(=O)N2)cc(OC)c1OC`, the inhibition entry was “inactive”.

In general, inhibition refers to the drop in the measured response relative to a control, in per cent.

For the origin of these results see ChEMBL document CHEMBL4627246, “Pyroglutamide-Based P2X7 Receptor Antagonists Targeting Inflammatory Bowel Disease” (J Med Chem, 2020).
